According to ChEMBL document CHEMBL2062460, “Disubstituted thiourea derivatives and their activity on CNS: synthesis and biological evaluation” (Eur J Med Chem, 2012):
≈ marks a conversion by molar mass, not a printed value. Calls of active or inactive are those of the source. The calls are words filed in the database; no cut-off is given here.

Tested on: Micrococcus luteus
Test: Antibacterial activity against Micrococcus luteus ATCC 9341 after 18 hrs by twofold serial agar dilution technique
Assay type: functional
Details: ATCC 9341, 18 h
With S=C(Nc1ccc(I)cc1)Nc1nc[nH]n1 the MIC was 12.5 µg/mL (≈ 36.2 µM).

Tested on: Staphylococcus epidermidis
Test: Antibacterial activity against methicillin-resistant Staphylococcus epidermidis clinical isolate 342/09 after 18 hrs by twofold serial agar dilution technique
Assay type: functional
Details: clinical isolate 342/09, 18 h
Outline: (§1)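 Clinical isolates came from patients in Warsaw Medical University Hospitals and were classed as methicillin-susceptible or -resistant. MIC was determined by twofold serial agar dilution on Mueller–Hinton II agar (CLSI), 3.125–400 µg/mL in agar, with compounds in methanol or DMSO. Inoculum was 10^4 CFU/mL and plates were read after 18 h at 35 °C.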
In the case of S=C(Nc1ccc(I)cc1)Nc1nc[nH]n1, the MIC is reported as 25 µg/mL (≈ 72.4 µM).

Tested on: Staphylococcus aureus
Test: Antibacterial activity against methicillin-susceptible Staphylococcus aureus clinical isolate 338/08 after 18 hrs by twofold serial agar dilution technique
Assay type: functional
Details: clinical isolate 338/08, 18 h
Outline: as §1
Compound S=C(Nc1ccc(I)cc1)Nc1nc[nH]n1 has an MIC of 50 µg/mL (≈ 145 µM).

Tested on: Staphylococcus aureus
Test: Antibacterial activity against methicillin-resistant Staphylococcus aureus clinical isolate 306/08 after 18 hrs by twofold serial agar dilution technique
Assay type: functional
Details: clinical isolate 306/08, 18 h
Outline: as §1
S=C(Nc1ccc(I)cc1)Nc1nc[nH]n1 gave an MIC of 50 µg/mL (≈ 145 µM).

Tested on: Staphylococcus aureus
Test: Antibacterial activity against methicillin-resistant Staphylococcus aureus clinical isolate 277/08 after 18 hrs by twofold serial agar dilution technique
Assay type: functional
Details: clinical isolate 277/08, 18 h
Outline: as §1
Work on S=C(Nc1ccc(I)cc1)Nc1nc[nH]n1 yielded an MIC of 25 µg/mL (≈ 72.4 µM).

Tested on: Staphylococcus aureus
Test: Antibacterial activity against methicillin-susceptible Staphylococcus aureus clinical isolate 367/09 after 18 hrs by twofold serial agar dilution technique
Assay type: functional
Details: clinical isolate 367/09, 18 h
Outline: as §1
In the case of S=C(Nc1ccc(I)cc1)Nc1nc[nH]n1, the MIC is reported as 25 µg/mL (≈ 72.4 µM).

Tested on: Staphylococcus epidermidis
Test: Antibacterial activity against methicillin-resistant Staphylococcus epidermidis clinical isolate 377/09 after 18 hrs by twofold serial agar dilution technique
Assay type: functional
Details: clinical isolate 377/09, 18 h
Outline: as §1
Compound S=C(Nc1ccc(I)cc1)Nc1nc[nH]n1 has an MIC of 25 µg/mL (≈ 72.4 µM).

Tested on: Staphylococcus aureus
Test: Antibacterial activity against Staphylococcus aureus NCTC 4163 after 18 hrs by twofold serial agar dilution technique
Assay type: functional
Details: NCTC 4163, 18 h
Outline: (§2)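 Twofold serial agar dilution on Mueller–Hinton II agar, following CLSI guidelines. Compounds were dissolved in methanol or DMSO and tested at final agar concentrations of 3.125–400 µg/mL. Final inoculum was 10^4 CFU/mL.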
With S=C(Nc1ccc(I)cc1)Nc1nc[nH]n1 the MIC was 25 µg/mL (≈ 72.4 µM).

Tested on: Staphylococcus aureus
Test: Antibacterial activity against Staphylococcus aureus ATCC 25923 at 400 ug/disc after 18 hrs by disc diffusion method
Assay type: functional
Details: ATCC 25923, 18 h, read-out: DIZ
Outline: (§3)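 Disc diffusion per CLSI on Mueller–Hinton II agar; 9 mm paper discs loaded from methanol or DMSO solutions to 400 µg per disc, dried; growth inhibition zone diameter read after 18 h at 35 °C.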
In the case of S=C(Nc1ccc(I)cc1)Nc1nc[nH]n1, the zone of inhibition at 400 µg/disc is reported as 13 mm.

Tested on: Bacillus cereus
Test: Antibacterial activity against Bacillus cereus ATCC 11778 after 18 hrs by twofold serial agar dilution technique
Assay type: functional
Details: ATCC 11778, 18 h
Compound S=C(Nc1ccc(I)cc1)Nc1nc[nH]n1 has an MIC of 12.5 µg/mL (≈ 36.2 µM).

Tested on: Staphylococcus aureus
Test: Antibacterial activity against methicillin-resistant Staphylococcus aureus clinical isolate 309/08 after 18 hrs by twofold serial agar dilution technique
Assay type: functional
Details: clinical isolate 309/08, 18 h
Outline: as §1
Work on S=C(Nc1ccc(I)cc1)Nc1nc[nH]n1 yielded an MIC of 25 µg/mL (≈ 72.4 µM).

Tested on: Pseudomonas aeruginosa
Test: Antibacterial activity against Pseudomonas aeruginosa NCTC 6749 at 400 ug/disc after 18 hrs by disc diffusion method
Assay type: functional, organism-based
Details: not given
Outline: as §3
With S=C(Nc1ccc(I)cc1)Nc1nc[nH]n1 the “diameter of the inhibition zone (DIZ)” value was “inactive”.

Tested on: Bordetella bronchiseptica
Test: Antibacterial activity against Bordetella bronchiseptica ATCC 4617 at 400 ug/disc after 18 hrs by disc diffusion method
Assay type: functional, organism-based
Details: not given
Outline: as §3
With S=C(Nc1ccc(I)cc1)Nc1nc[nH]n1 the “diameter of the inhibition zone (DIZ)” value was “inactive”.

Tested on: Staphylococcus aureus
Test: Antibacterial activity against methicillin-susceptible Staphylococcus aureus clinical isolate 261/08 after 18 hrs by twofold serial agar dilution technique
Assay type: functional
Details: clinical isolate 261/08, 18 h
Outline: as §1
S=C(Nc1ccc(I)cc1)Nc1nc[nH]n1 showed an MIC of 25 µg/mL (≈ 72.4 µM).

Tested on: Staphylococcus epidermidis
Test: Antibacterial activity against methicillin-resistant Staphylococcus epidermidis clinical isolate 318/08 after 18 hrs by twofold serial agar dilution technique
Assay type: functional
Details: clinical isolate 318/08, 18 h
Outline: as §1
S=C(Nc1ccc(I)cc1)Nc1nc[nH]n1 showed an MIC of 12.5 µg/mL (≈ 36.2 µM).

Tested on: Staphylococcus epidermidis
Test: Antibacterial activity against methicillin-resistant Staphylococcus epidermidis clinical isolate 341/09 after 18 hrs by twofold serial agar dilution technique
Assay type: functional
Details: clinical isolate 341/09, 18 h
Outline: as §1
For S=C(Nc1ccc(I)cc1)Nc1nc[nH]n1, the MIC was 50 µg/mL (≈ 145 µM).

Tested on: Staphylococcus epidermidis
Test: Antibacterial activity against methicillin-resistant Staphylococcus epidermidis clinical isolate 316/08 after 18 hrs by twofold serial agar dilution technique
Assay type: functional
Details: clinical isolate 316/08, 18 h
Outline: as §1
With S=C(Nc1ccc(I)cc1)Nc1nc[nH]n1 the MIC was 50 µg/mL (≈ 145 µM).

Tested on: Staphylococcus aureus
Test: Antibacterial activity against Staphylococcus aureus ATCC 29213 after 18 hrs by twofold serial agar dilution technique
Assay type: functional
Details: ATCC 29213, 18 h
Outline: as §2
In the case of S=C(Nc1ccc(I)cc1)Nc1nc[nH]n1, the MIC is reported as 25 µg/mL (≈ 72.4 µM).

Tested on: Staphylococcus aureus
Test: Antibacterial activity against methicillin-resistant Staphylococcus aureus clinical isolate 275/08 after 18 hrs by twofold serial agar dilution technique
Assay type: functional
Details: clinical isolate 275/08, 18 h
Outline: as §1
S=C(Nc1ccc(I)cc1)Nc1nc[nH]n1 gave an MIC of 50 µg/mL (≈ 145 µM).

Tested on: Staphylococcus aureus
Test: Antibacterial activity against methicillin-susceptible Staphylococcus aureus clinical isolate 369/09 after 18 hrs by twofold serial agar dilution technique
Assay type: functional
Details: clinical isolate 369/09, 18 h
Outline: as §1
With S=C(Nc1ccc(I)cc1)Nc1nc[nH]n1 the MIC was 50 µg/mL (≈ 145 µM).

Tested on: Staphylococcus aureus
Test: Antibacterial activity against methicillin-resistant Staphylococcus aureus clinical isolate 307/08 after 18 hrs by twofold serial agar dilution technique
Assay type: functional
Details: clinical isolate 307/08, 18 h
Outline: as §1
Work on S=C(Nc1ccc(I)cc1)Nc1nc[nH]n1 yielded an MIC of 50 µg/mL (≈ 145 µM).

Tested on: Escherichia coli
Test: Antibacterial activity against Escherichia coli ATCC 10538 at 400 ug/disc after 18 hrs by disc diffusion method
Assay type: functional, organism-based
Details: not given
Outline: as §3
With S=C(Nc1ccc(I)cc1)Nc1nc[nH]n1 the “diameter of the inhibition zone (DIZ)” value was “inactive”.

Tested on: Proteus vulgaris
Test: Antibacterial activity against Proteus vulgaris NCTC 4635 at 400 ug/disc after 18 hrs by disc diffusion method
Assay type: functional, organism-based
Details: not given
Outline: as §3
In the case of S=C(Nc1ccc(I)cc1)Nc1nc[nH]n1, the “diameter of the inhibition zone (DIZ)” value is reported as “inactive”.

Tested on: Staphylococcus aureus
Test: Antibacterial activity against methicillin-susceptible Staphylococcus aureus clinical isolate 339/09 after 18 hrs by twofold serial agar dilution technique
Assay type: functional
Details: clinical isolate 339/09, 18 h
Outline: as §1
For S=C(Nc1ccc(I)cc1)Nc1nc[nH]n1, the MIC was 50 µg/mL (≈ 145 µM).

Tested on: Staphylococcus aureus
Test: Antibacterial activity against Staphylococcus aureus ATCC 6538 at 400 ug/disc after 18 hrs by disc diffusion method
Assay type: functional
Details: ATCC 6538, 18 h, read-out: DIZ
Outline: as §3
With S=C(Nc1ccc(I)cc1)Nc1nc[nH]n1 the zone of inhibition at 400 µg/disc was 12 mm.

Tested on: Staphylococcus aureus
Test: Antibacterial activity against methicillin-resistant Staphylococcus aureus clinical isolate 356/09 after 18 hrs by twofold serial agar dilution technique
Assay type: functional
Details: clinical isolate 356/09, 18 h
Outline: as §1
In the case of S=C(Nc1ccc(I)cc1)Nc1nc[nH]n1, the MIC is reported as 50 µg/mL (≈ 145 µM).

Tested on: Candida parapsilosis
Test: Antifungal activity against Candida parapsilosis ATCC 22019 at 400 ug/disc after 18 hrs by disc diffusion method
Assay type: functional, organism-based
Details: not given
Outline: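 Yeasts tested by disc diffusion (CLSI) on RPMI agar with 2% glucose; 9 mm paper discs bearing 400 µg compound from methanol or DMSO solution; inhibition zone diameter read after 18 h at 35 °C.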
In the case of S=C(Nc1ccc(I)cc1)Nc1nc[nH]n1, the “diameter of the inhibition zone (DIZ)” value is reported as “inactive”.

Tested on: Escherichia coli
Test: Antibacterial activity against Escherichia coli ATCC 25922 at 400 ug/disc after 18 hrs by disc diffusion method
Assay type: functional, organism-based
Details: not given
Outline: as §3
With S=C(Nc1ccc(I)cc1)Nc1nc[nH]n1 the “diameter of the inhibition zone (DIZ)” value was “inactive”.

Tested on: Staphylococcus aureus
Test: Antibacterial activity against methicillin-resistant Staphylococcus aureus clinical isolate 376/09 after 18 hrs by twofold serial agar dilution technique
Assay type: functional
Details: clinical isolate 376/09, 18 h
Outline: as §1
For S=C(Nc1ccc(I)cc1)Nc1nc[nH]n1, the MIC was 50 µg/mL (≈ 145 µM).

Tested on: Staphylococcus aureus
Test: Antibacterial activity against methicillin-resistant Staphylococcus aureus clinical isolate 325/09 after 18 hrs by twofold serial agar dilution technique
Assay type: functional
Details: clinical isolate 325/09, 18 h
Outline: as §1
Compound S=C(Nc1ccc(I)cc1)Nc1nc[nH]n1 has an MIC of 25 µg/mL (≈ 72.4 µM).

Tested on: Enterococcus hirae
Test: Antibacterial activity against Enterococcus hirae ATCC 10541 at 400 ug/disc after 18 hrs by disc diffusion method
Assay type: functional
Details: ATCC 10541, 18 h, read-out: DIZ
Outline: as §3
Work on S=C(Nc1ccc(I)cc1)Nc1nc[nH]n1 yielded a zone of inhibition at 400 µg/disc of 13 mm.

Tested on: not listed separately
Test: Cytotoxicity against human MT4 cells after 96 hrs by MTT assay
Assay type: cell-based
Details: not given
S=C(Nc1ccc(I)cc1)Nc1nc[nH]n1 showed a CC50 at 96 h of 46 µM.

Tested on: Bacillus cereus
Test: Antibacterial activity against Bacillus cereus ATCC 11778 at 400 ug/disc after 18 hrs by disc diffusion method
Assay type: functional
Details: ATCC 11778, 18 h, read-out: DIZ
Outline: as §3
S=C(Nc1ccc(I)cc1)Nc1nc[nH]n1 gave a zone of inhibition at 400 µg/disc of 13 mm.

Tested on: Staphylococcus epidermidis
Test: Antibacterial activity against methicillin-resistant Staphylococcus epidermidis clinical isolate 315/08 after 18 hrs by twofold serial agar dilution technique
Assay type: functional
Details: clinical isolate 315/08, 18 h
Outline: as §1
Work on S=C(Nc1ccc(I)cc1)Nc1nc[nH]n1 yielded an MIC of 50 µg/mL (≈ 145 µM).

Tested on: Micrococcus luteus
Test: Antibacterial activity against Micrococcus luteus ATCC 10240 at 400 ug/disc after 18 hrs by disc diffusion method
Assay type: functional
Details: ATCC 10240, 18 h, read-out: DIZ
Outline: as §3
S=C(Nc1ccc(I)cc1)Nc1nc[nH]n1 gave a zone of inhibition at 400 µg/disc of 16 mm.

Tested on: Bacillus subtilis
Test: Antibacterial activity against Bacillus subtilis ATCC 6633 at 400 ug/disc after 18 hrs by disc diffusion method
Assay type: functional
Details: ATCC 6633, 18 h, read-out: DIZ
Outline: as §3
For S=C(Nc1ccc(I)cc1)Nc1nc[nH]n1, the zone of inhibition at 400 µg/disc was 18 mm.

Tested on: Staphylococcus epidermidis
Test: Antibacterial activity against methicillin-resistant Staphylococcus epidermidis clinical isolate 311/08 after 18 hrs by twofold serial agar dilution technique
Assay type: functional
Details: clinical isolate 311/08, 18 h
Outline: as §1
Compound S=C(Nc1ccc(I)cc1)Nc1nc[nH]n1 has an MIC of 50 µg/mL (≈ 145 µM).
